The structures appear in SMILES notation. The campaign covered roughly 2,500 compounds. About 1,200 (48%) were called active. So high a share suggests a set chosen from earlier hits. The list shows a part of the results. Values without a mark were called inactive.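 How the source made its calls: active means mean activation above the low control average plus 3 SD, as set in the primary screen (cut at about 12% in these data); inactive means the rest.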

The target of the assay is Troponin I, cardiac muscle (Homo sapiens) + Troponin T, cardiac muscle (Homo sapiens) + Troponin C, slow skeletal and cardiac muscles (Homo sapiens) (UniProt P19429+P45379+P63316). The experiment in a line: calcium sensitizers of cardiac thin filaments – biochemical, IANBD-TnC fluorescence, triplicate, confirmation (AID 504383).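 Further: 0% = DMSO at 0.472 mM calcium and 100% = DMSO at 2.9 mM calcium.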 The conditions noted are these: IANBD-labeled cardiac RTF, Ca2+ sensitivity fluorescence; at 7.2 µM; stronger effect = higher value; scaled from EC20 to saturating calcium; tested at EC20 calcium, 0.472 mM. The gist of the method: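 Material: labelled regulated thin filaments; Reagent: 0.472 mM calcium; Incubation: 15 min compound incubation with filaments at 25 °C; Detection: filament fluorescence intensity; Evaluation: fluorescence increase normalised to calcium controls; Benchmarks: low control EC20 calcium, high control EC100 calcium.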
`Nc1cccc(N2C(=O)c3cccc4c(N)ccc(c34)C2=O)c1`: the activation is 8.12%.

Take `Cc1ccc(CCC(=O)Nc2cc(Cl)ccc2Cl)o1`: the activation was 7.16%. In the case of `c1ccc(CCC2=NCCn3cccc32)cc1`, the activation was 15.8% (active). The same measure for `COCCn1c(=NC(=O)/C=C/c2ccccc2)sc2cc(NC(C)=O)ccc21`: 19.9% (active); for `COc1ccccc1C(=O)n1nc(-c2ccccc2)nc1N`: 4.84%. On to `O=C(NCc1cccc(C(F)(F)F)c1)c1cccc(S(=O)(=O)NCc2ccccc2)c1`, for which the activation is 7.34%. With `CCN(C(=O)CSc1nnc(COc2ccccc2F)n1N)c1c(N)n(Cc2ccccc2)c(=O)[nH]c1=O`, the activation is 1020% (active). As for `Cc1c2c(n3c(nc4ccccc43)c1C#N)N(CCN1CCOCC1)CC2`, the figure is 10%; as for `CC1CC(C)CN(CCOCCSc2ccccc2)C1` (centres undefined), 76.1% (active); as for `COC(=O)N/N=C/c1cccnc1`, 2.85%. Regarding `O=C(CC1C(=O)N(c2ccc(Cl)cc2)C(=S)N1CCc1ccncc1)Nc1ccc(F)cc1` (centres undefined), the activation was 3.64%. With `COc1ccccc1-c1nnc(SCC(=O)Nc2ccc3[nH]c(=O)[nH]c3c2)n1N`, the activation is 6.5%. For the compound `CCOC(=O)c1ccc(N2C(=O)C3C(C2=O)C(C(=O)c2ccc(Cl)cc2)N2CCCC32)cc1` (centres undefined), the activation is 12.8% (active).

Turning to `COc1cc(/C=N\NC(=O)CC(=O)NCCc2ccccc2)ccc1O`, the activation was 7.55%. As for `CCSC1=NSC2=NC(=O)/C(=C\c3coc4ccccc4c3=O)C(=N)N12`, the figure is 74.7% (active); as for `COc1ccc(/C=N/NC(=O)C(Cc2c[nH]c3ccccc23)NC(=O)OCC(C)C)cc1[N+](=O)[O-]` (centres undefined), 7.99%; as for `O=C(c1cnc2ccccc2n1)N1CCN(c2ccc(C(F)(F)F)cn2)CC1`, 32.8% (active). Turning to `Cc1ccc(CSc2nnc(SCC(=O)N/N=C/c3ccccc3OCC(=O)O)s2)cc1`, the activation is 15.5% (active).

As to `CCOC(=O)CN1C(=O)N[C@@H](c2cccc(C(F)(F)F)c2)C(C(=O)OC)=C1C`, the activation was 1.28%. As for `Cc1oc(-c2ccccc2Cl)nc1CSc1nc2c(c(=O)[nH]1)CCC2`, the figure is 6.98%; as for `CCN(CC)c1ccc(/C=C(/C#N)C(=O)NC(C)C)o1`, 9.75%; as for `CC1=NN(C(=O)c2ccccc2-n2cccc2)C(O)(C(F)(F)F)C1` (centres undefined), 15.7% (active). The same measure for `CC(C)(C)NC(=O)[C@@H]1CN(Cc2cccnc2)CCN1C[C@@H](O)C[C@@H](Cc1ccccc1)C(=O)N[C@H]1c2ccccc2C[C@H]1O`: 158% (active); for `O=C(NN1C(=O)/C(=C/c2ccc(O)cc2)SC1=S)c1ccccc1O`: 9.61%; for `CN1CCCC(OC(=O)c2ccccc2Br)C1` (centres undefined): 67% (active).

As to `O=[N+]([O-])c1ccc(N2N=C(c3ccccc3)CC2c2ccccc2O)cc1` (centres undefined), the activation was 127% (active). `CCOP(=O)(OCC)/C(=N/OC(=O)c1ccc(OC)cc1)C(N)=O`: the activation was 11.7% (active). In the case of `CC(=O)N1CCc2c(sc(NC(=O)C3CCCN3S(=O)(=O)c3cccs3)c2C(N)=O)C1` (centres undefined), the activation is 39.1% (active). As for `O=C1C2C3C=CC(C4CC34)C2C(=O)N1/N=C/c1ccc(-c2ccc(F)cc2[N+](=O)[O-])o1` (centres undefined), the figure is 23.2% (active). As for `CC1CC1c1ccc(/C=C(\C#N)C(=O)Nc2ccc(Cl)cc2Cl)o1` (centres undefined), the activation is 19.9% (active). The same measure for `CCOc1nnc(C)c2c(C)n(-c3cccc(Cl)c3)nc12`: 5.31%; for `CC1=CC(=C(C#N)C#N)C=C(C)N1Cc1ccc(Cl)cc1`: 52.2% (active); for `CCOC(=O)C1CCCN(C2=NC(=O)/C(=C/c3ccc(N(C)C)cc3)S2)C1` (centres undefined): 8.97%. The same measure for `CCN(CC)c1ccc2cc(-c3nnc(-c4ccccc4)o3)c(=O)oc2c1`: 232% (active); for `CCOC(=O)/C(=C\c1ccc(N2CCC(c3ccccc3)=N2)cc1)C(C)=O`: 8.5%; for `O=C(NC1CCCCC1)c1cccc2c1C(=O)c1ccc(N3CCC(Cc4ccccc4)CC3)cc1S2(=O)=O`: 5.3%. As for `COC(=O)C(C)n1cnc2c(nnn2Cc2ccc(Cl)cc2)c1=O` (centres undefined), the figure is 12.4% (active); as for `CCCCNc1ccc2c3c(cccc13)C(=O)N(CCCC)C2=O`, 5.54%; as for `CCc1cc[n+](-c2nc([O-])sc2C=O)cc1`, 14.1% (active).

For `CCN(CC(=O)N1CCCC1)S(=O)(=O)c1ccc(OC)cc1`, the activation is 262% (active). As for `CCn1c(O)c(/C=N/N=C/c2ccccc2)c2ccc(C3=NNC(=O)CC3)cc21`, the figure is 10.2%. As for `CN(C)c1ccc(/C=C2\CCC/C(=C\c3ccccc3)C2=O)cc1`, the figure is 0.5%; as for `NC(=O)NC(Cc1ccccc1)C(=O)NCC1(N2CCCCC2)CCCCC1` (centres undefined), 9.4%; as for `CN1CCS/C1=C/C=C1\SC(=S)N(CC(=O)O)C1=O`, 122% (active). The same measure for `Cc1ccc(/C=C2/NC(=O)N(Cc3ccccc3F)C2=O)s1`: 7.33%.

Consider `COc1ccc(OC)c(NC(=S)Nc2ccccc2)c1`, for which the activation was 5.57%. As for `O=C1c2cccc3c(N4CCCCC4)ccc(c23)C(=O)N1c1ccccc1O`, the figure is -0.04%.

`N#C/C(=C\N1CCN(Cc2ccc3c(c2)OCO3)CC1)c1nc2ccccc2s1`: the activation was 17.4% (active). As for `COC(=O)C1=C(O)/C(=C\c2ccc(CNS(=O)(=O)c3ccc(Cl)cc3)o2)N=C1C`, the figure is 9.05%; as for `COc1ccccc1Nc1ncc(C(=O)N2CCC(C(N)=O)CC2)c2ccccc12`, 10.5%; as for `CCN1/C(=C/c2ccc3cc(C)cc(C)c3[n+]2CC)Sc2cc(C)ccc21`, 14.7% (active). Turning to `O=c1oc2c3c4c(cc2c(C(F)(F)F)c1CCN1CCOCC1)CCCN4CCC3`, the activation is 4.32%.

Regarding `Cc1nc(-c2ccc(C#N)cc2)cs1`, the activation was 8.7%. The same measure for `CCOc1ccc(-c2ncncc2-c2ccccc2OC)c(O)c1`: 5.97%; for `Cc1ccc(C(C(=O)NC2CCCC2)N(C(=O)Cc2cccs2)c2cccc(C)c2C)o1` (centres undefined): 7.72%. The same measure for `NS(=O)(=O)c1ccc(-c2ccc(/C=C3\SC(=S)N(C4CCS(=O)(=O)C4)C3=O)o2)cc1` (centres undefined): 17.8% (active); for `CC1CCN(c2ccc(NC(=O)c3cccnc3)cc2)CC1`: 19.8% (active). The same measure for `CCn1c(SCC(=O)c2ccc(Cl)cc2)nnc1C(C)C`: 13.2% (active); for `Cn1ncc2c(O/N=C(\N)c3ccc(C(F)(F)F)cc3)ncnc21`: 93.4% (active). Turning to `COc1ccc(C2c3ccc(O)cc3Oc3ncn(Cc4ccccc4)c(=N)c32)cc1OC` (centres undefined), the activation was 2.66%. As for `Nc1ccc(CCNc2ncnc3c2ncn3[C@@H]2O[C@H](CO)[C@@H](O)[C@H]2O)cc1`, the figure is 7.47%; as for `Cc1cc(C)c(OCCOCCN2CCNCC2)c(C)c1`, 7.52%. The same measure for `O=C(Cc1ccc(Cl)cc1)NNS(=O)(=O)c1ccc([N+](=O)[O-])cc1`: 275% (active). The same measure for `CCN1/C(=C\C=C(C(C)=O)C(C)=O)Sc2ccccc21`: 9.03%; for `COCCCn1c(=O)/c(=C\c2ccccc2OC(C)C)s/c1=C(/C#N)C(=O)Nc1ccc(C(=O)O)cc1`: 8.94%.

As to `O=C1c2ccccc2-c2onc3ccc(N4CCCC4)c1c23`, the activation is 9.75%. Turning to `COC(=O)c1[nH]c2ccc(C)cc2c1NC(=O)C(C)N1CCN(C2CCCCC2)CC1` (centres undefined), the activation is 10.5%. Regarding `COc1ccc(/C=C2\SC(=O)NC2=S)cc1OC`, the activation is 7.81%. The same measure for `Cc1cc[n+](-c2[nH]c(=O)sc2/C=N/N=C(\[O-])c2ccccc2)cc1C`: 22.1% (active); for `COc1cccc2c1C(=O)c1c(O)c3c(c(O)c1C2=O)CC(O)(C(C)=O)CC3OC1CC(O)C(O)C(C)O1` (centres undefined): 75.5% (active). The same measure for `CCOc1ccc(CNC(=O)c2ccc(Sc3ccc(Cl)cc3)c(NC(C)=O)c2)cc1`: 16.5% (active); for `O=C(CSc1n[nH]c(-c2cccs2)n1)N1CCOCC1`: 3.55%; for `COC(=O)c1ccc(NC(=O)c2cccc(OC)c2)cc1`: 14.2% (active). Regarding `CCCn1c(=O)c(C(=O)NNC(=O)c2ccccc2[N+](=O)[O-])c(O)c2ccccc21`, the activation is 18.9% (active). As for `CCOc1ccc(NC(=O)C2CC(=O)N=C(N)S2)cc1` (centres undefined), the figure is 4.04%; as for `N#C/C(=C\c1ccc(O)c(O)c1)C(=O)NCCCc1ccccc1`, 4.22%. With `CCOC(=O)c1c(NC(=O)c2ccno2)c2cc([N+](=O)[O-])ccc2n1C`, the activation is 4.78%. On to `Cc1cccc(OCc2nn[nH]n2)c1C`, for which the activation is 9.03%. As for `COC(=O)[C@@H]1C[C@@]2(O)[C@H](O)[C@H](O)[C@H](O)C[C@H]2N1C/C=C/c1ccccc1`, the figure is 6.57%; as for `COCCN(CCOC)Cc1c(O)ccc2c1O/C(=C\c1ccco1)C2=O`, 9.93%.

For `Cc1ccc(NC(=O)COC(=O)c2csc3c2CCC(C)C3)cc1S(=O)(=O)N1CCCCC1` (centres undefined), the activation is 3.56%. As for `N#C/C(=C\c1ccc(N2CCOCC2)o1)C(=O)NC1CCCCC1`, the figure is 28.9% (active). Turning to `Cc1c(Br)c(C(=O)N2CCc3ccccc32)nn1C`, the activation was 3.1%. As to `COc1ccccc1N1C(C)=CC(=C(C#N)c2nc3ccccc3s2)C=C1C`, the activation is 11.1%. The same measure for `CCOc1ccc(Cn2c3ccc(OC)cc3c3nc4ccccc4nc32)cc1`: 81.5% (active).

As to `CCn1cc(/C=C/C(=O)Nc2c(C)nn(Cc3ccccc3C)c2C)cn1`, the activation was 7.35%.

`CC1(C)CC(=O)C=C(Nc2ccccc2N)C1`: the activation is 31.4% (active). For `O=C1NC(c2ccco2)Nc2sc3c(c21)CCN(Cc1ccccc1)C3` (centres undefined), the activation was 11.7% (active). As for `COCCNC(=O)[C@H]1C[C@@H]1[C@H](NP(=O)(c1ccccc1)c1ccccc1)c1ccccc1`, the figure is 3770% (active); as for `COC(=O)C1=C(CSc2nc3c(cc2C#N)CN(C)CC3)OC(N)=C(C#N)C1c1ccccc1F` (centres undefined), 10.6%. As for `CCC12CN3CCN(CC(C3)/C1=N\NC(=O)Nc1ccccc1)C2`, the figure is 4.76%; as for `Oc1[nH]c2ccccc2c1N=Nc1ccccc1F`, 2.72%; as for `Cc1ccc(N=Nc2c(O)n(CN3CCOCC3)c3ccccc23)cc1`, 35.8% (active). `COc1ccccc1NS(=O)(=O)c1cc(NC(=O)CCNC(C)=O)ccc1N1CCCCC1`: the activation was 4.68%.

The values are drawn from PubChem BioAssay AID504383 (The Scripps Research Institute Molecular Screening Center, 2011).
